# Screen size: about 130,000 compounds; about 900 (0.69%) were called active. This is one part of a sample in which actives are shown more often than they occur. Values without a mark were called inactive.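 How the source made its calls: active means inhibition above a set limit, placed 3 SD over the median of all compounds (cut at about 26% in these data); inactive means the rest.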
# Experiment: compounds extending yeast replicative lifespan, primary screen, S. cerevisiae, OD615 (AID 775);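 further: 0% = nicotinamide-treated wells and 100% = cells grown without nicotinamide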
# Conditions: S. cerevisiae growth with nicotinamide, at 10 µM, stronger effect = higher value, deaD strain in restrictive glucose medium
# In short: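 Assay system: engineered S. cerevisiae DeaD replicative-lifespan strain, galactose-grown log-phase cells; medium: restrictive CSMM-D dextrose medium; also added: nicotinamide, 1.5 mM, co-present with compound; schedule: 48 h compound exposure at 30 °C, humidified; detection: absorbance at 615 nm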
row,Compound,inhibition of the nicotinamide effect
1,C=CCn1c(O)c(/C=N/N2CCOCC2)c(=O)[nH]c1=S,-2.87%
2,CC(=NC1CCN(Cc2ccccc2)CC1)c1c(O)n(C)c(=O)n(C)c1=O,-9.29%
3,Cc1ccnc(-n2c(C)cc(/C=C3\C(=O)NC(=S)N(C)C3=O)c2C)c1,43.7% (active)
4,O=C(CCNS(=O)(=O)c1ccccc1)Nc1ccc(Cl)cc1C(=O)c1ccccc1,0.6%
5,COc1ccc(C(=O)CC2C(=O)N(C)C(=O)N(C)C2=O)cc1,31% (active)
6,CCCCCn1c(=O)c(C(=O)Nc2c(C)n(C)n(-c3ccccc3)c2=O)c(O)c2ccccc21,0.87%
7,CN1CCN(C(=S)SCC(=O)Nc2ccc(Cl)cc2C(=O)c2ccccc2)CC1,2.18%
8,CCCCCn1c(=O)c(C(=O)NCc2ccccn2)c(O)c2ccccc21,36.3% (active)
9,CN(C)C(=O)Oc1cc(=O)n2c3c(cccc13)CCC2,-0.91%
10,CNC(=S)N/N=C1\C2CN3CCN(C2)CC1(c1ccccc1)C3,6.05%
11,COc1ccc(C(=O)C2CN(C)CC2C(=O)c2ccc(OC)cc2)cc1 (stereo not given),-7.58%
12,CC(=C1C(=O)c2ccccc2C1=O)N1CCN(CCN=Cc2c(O)n(C)c(=O)n(C)c2=O)CC1,26.9% (active)
13,CN(C)CC1CCCCC1OC(=O)c1ccc(Cl)c(Cl)c1 (stereo not given),2.28%
14,O=C(N/N=C/c1c(O)n(Cc2ccccc2)c(=O)[nH]c1=O)c1ccccc1,-4.35%
15,Cn1c(O)c(C=NCCCC(=O)O)c(=O)n(C)c1=O,-5.17%
16,CC(C(=O)Nc1ccc(Cl)cc1Cl)N1CC=C(c2ccccc2)CC1 (stereo not given),-1.28%
17,Cc1ccc(-n2c(-c3ccc([N+](=O)[O-])cc3)nc3ccccc3c2=O)cc1,2.14%
18,COc1cc(C(c2c(O)c3ccccc3oc2=O)c2c(C)n(C)n(-c3ccccc3)c2=O)ccc1O (stereo not given),0.56%
19,Cc1ccc(-n2c(C)cc(/C=C3\C(=O)NC(=O)N(C)C3=O)c2C)cc1C,4.25%
20,O=C1NC(=O)N(c2ccc(F)cc2)C(=O)/C1=C/c1ccc2c(c1)CCCN2Cc1ccccc1,-3.32%

# Reference: PubChem BioAssay AID775 (SRMLSC, 2007)
